Compound activity (PubChem BioAssay)
Rows were chosen to be rich in hits. Some 4.4% of all compounds tested hit in one or more screens of this group.
NR3A LBD binder – binders of NR3A ligand-binding domain, primary screen, biophysical, differential scanning fluorimetry, uHTS | NR3A LBD differential scanning fluorimetry, Tm shift; 0% = protein alone, 100% = glycine-bound protein | AID 1259313, 2017 | Tm shift relative to glycine control, % at 25 µM | 340,000 compounds, 2.5% hits | Glutamate receptor ionotropic, NMDA 3A (GRIN3A) ligand-binding domain;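 active = melting temperature shift of at least 10% of the positive control shift, at one fixed dose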
MPTP inh – mitochondrial permeability transition pore inhibitors, primary screen, biochemical, isolated mouse mitochondria, absorbance; 360,000 compounds, 1.4% hits; inhibition, % at 10 µM; AID 602449, 2012; Ca2+ swelling absorbance, 30 min;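 active = inhibition of 50% or more, scaled per plate between neutral and stimulator controls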;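 also: 0% = DMSO wells given calcium and 100% = 1 mM EGTA wells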
EBI2 block – EBI2 receptor antagonists, beta-arrestin recruitment, primary screen, cell-based, luminescence, 7a,25-OHC stimulation, uHTS. inhibition, % at 5 µM. 7a,25-OHC stimulated. 360,000 compounds, 0.81% hits; in the data active = inhibition above about 38%;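 also: enzyme fragment complementation signal reports receptor beta-arrestin coupling in cells; 0% = agonist plus DMSO wells and 100% = wells without agonist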
Target sequence (P32249 whole entry, looked up, the tested form may be a part): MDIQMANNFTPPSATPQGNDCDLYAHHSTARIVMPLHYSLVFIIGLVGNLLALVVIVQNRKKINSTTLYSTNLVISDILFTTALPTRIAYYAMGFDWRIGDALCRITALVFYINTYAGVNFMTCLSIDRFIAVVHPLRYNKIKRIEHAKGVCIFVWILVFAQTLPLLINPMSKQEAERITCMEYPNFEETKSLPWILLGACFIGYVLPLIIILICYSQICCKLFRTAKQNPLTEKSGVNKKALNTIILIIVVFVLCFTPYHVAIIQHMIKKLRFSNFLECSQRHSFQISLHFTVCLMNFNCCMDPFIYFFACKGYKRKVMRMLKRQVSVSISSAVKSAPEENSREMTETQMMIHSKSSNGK
SENP1 FRET inh – human SENP1 catalytic domain inhibitors, primary screen, biochemical, FRET, uHTS. inhibition, % at 10 µM. 360,000 compounds, 0.21% hits. Sentrin-specific protease 1 (Homo sapiens), Q9P0U3. AID 624204, 2012. recombinant SENP1 catalytic domain, CyPet-SUMO1-YPet FRET cleavage;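 active = inhibition at least 30% at 10 µM, raw YFP signal under a set limit, fluorescence ratio 0.5 to 1.5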;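 also: 0% = enzyme with DMSO and 100% = no enzyme wells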
Target sequence (Q9P0U3 419-644 limits assumed): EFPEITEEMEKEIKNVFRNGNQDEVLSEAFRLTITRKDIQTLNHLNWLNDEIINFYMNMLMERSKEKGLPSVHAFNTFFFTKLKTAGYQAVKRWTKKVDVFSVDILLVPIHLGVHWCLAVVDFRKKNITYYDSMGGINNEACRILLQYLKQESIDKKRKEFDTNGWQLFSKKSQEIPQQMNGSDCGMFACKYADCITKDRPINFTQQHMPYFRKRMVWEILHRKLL
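material = recombinant human SENP1 catalytic domain, His6-tagged | quantity = 20 pM enzyme | reagent = 25 nM SUMO1 FRET substrate | compound dosing = 10 µM single point, 0.5% DMSO | timing = 50 min enzyme reaction, room temperature, light-protected | detection = FRET, CFP and YFP emission | control set = no-enzyme low, enzyme-DMSO high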
Active calls of the source: *; . = not tested or not shown.

SMILES | NR3A LBD binder | MPTP inh | EBI2 block | SENP1 FRET inh
Cc1cc(C)c(S(=O)(=O)N2CCOC23CCN(S(C)(=O)=O)CC3)c(C)c1 | . | -1.6 | -1.4 | 0.3
O=C(c1ccco1)N1CCN(Cc2nnc(-c3ccccc3)o2)CC1 | 11.7* | -0.3 | -0.4 | 2.0
CCOC(=O)c1c(C)c2c(=O)[nH]cnc2n1-c1ccccc1 | 0.2 | -0.2 | -0.5 | 1.5
Clc1ccc2nc(C3CCCCC3)c(CC3CCCCC3)n2c1 | . | 1.5 | -23.5 | -1.0
COc1cc([N+](=O)[O-])ccc1N=Nc1c(N)[nH]n(-c2ccccc2)c1=O | -4.4 | 6.2 | 3.7 | -0.4
Oc1ccc(Nc2nc3ccccc3nc2Nc2ccc(O)cc2)cc1 | 16.7* | 3.6 | 1.0 | -41.0
CNc1nc(-c2c(C)n(C)c3ccc(OC)cc23)cs1 | -2.2 | 0.8 | 9.8 | 2.1
Cc1ccc(CNC(=O)c2ccc(Cn3cc(-c4ccc(C)cc4)nc3-c3ccncc3)cc2)cc1 | -3.1 | -0.3 | 70.8* | -5.7
Cc1ccc(-n2nnnc2SCC(=O)NC2CCS(=O)(=O)C2)c(C)c1 (stereo unspecified) | 19.0* | 0.8 | -8.5 | 0.1
COCCNC(=S)N(CCc1c(C)[nH]c2ccc(F)cc12)Cc1ccc(C)cc1 | 10.3* | 2.0 | 16.5 | -78.8
O=C1C=C(O)CC(c2ccc(Cl)cc2)C1 (stereo unspecified) | -5.8 | -1.9 | -12.8 | -3.2
Cc1ccc(NC(=S)NC(=O)c2ccc(-c3ccc(Cl)cc3)o2)c(O)c1 | 33.7* | 3.0 | 37.0 | -1.3
CCOc1ccc(NC(=O)COC(=O)CCCc2c[nH]c3ccccc23)cc1 | 27.6* | -1.5 | -0.3 | -2.0
Cc1ccc(NC(=O)CCc2ccc(S(=O)(=O)N3CCOCC3)cc2)c(Cl)c1 | 0.5 | 0.1 | 16.1 | -0.8
CCc1cccc2c(C(=O)CN3C(=O)C(=O)N(C4CCCC4)C3=O)c[nH]c12 | 23.1* | -0.6 | -3.4 | 2.3
O=C(Nc1ccc(F)cc1)Oc1ccc[nH]c1=O | 11.9* | 3.2 | 0.2 | 3.9
O=C(NCCc1ccc(F)cc1)Nc1ccc2c(c1)OCO2 | -28.6 | 3.4 | -5.6 | 3.1
CC(=O)Nc1ccc(-c2noc(-c3csc([C@@H]4C[C@H](O)[C@@H](CO)O4)n3)n2)cc1 | . | -0.1 | -8.8 | -0.9
COc1ccc2cc(-c3ccsc3)ncc2c1 | 30.4* | -0.1 | 1.6 | -3.1
COc1ccc(NS(=O)(=O)c2cccc(NC(=O)COc3ccccc3[N+](=O)[O-])c2)cc1 | 3.8 | 1.5 | -2.6 | 0.5
O=[N+]([O-])c1cccc(/C=N/Nc2cc(Cl)nc(-c3ccccc3)n2)c1 | 28.0* | 5.9 | 14.2 | 2.5
CC1(C)CC2CC(C)(CN2S(=O)(=O)c2ccc(C(=O)Nc3ccc(S(=O)(=O)N4CCOCC4)cc3)cc2)C1 (stereo unspecified) | 6.1 | 43.5 | 18.9 | -0.7
Cc1ccc(C(=O)NCC(=O)OCc2csc(-c3ccccc3)n2)cc1 | 0.2 | 0.3 | -2.1 | 2.9
Nc1cc2nc3ccccc3oc-2cc1=O | -3.2 | 0.3 | -14.5 | 32.6*
NC(=O)COC(=O)c1cccc(NS(=O)(=O)/C=C/c2ccccc2)c1 | 11.6* | 0.7 | 2.9 | 0.1
SMILES | NR3A LBD binder | MPTP inh | EBI2 block | SENP1 FRET inh
CCn1c(O)c(/C=C2\C=NN=C2c2ccc(C)cc2)sc1=S | 12.1* | 3.0 | -7.8 | -19.5
COc1cc(NC(=O)COC(=O)[C@@H]2CCCN2S(=O)(=O)c2ccc(Cl)cc2)cc(OC)c1OC | 10.8* | 0.1 | -11.5 | 0.8
O=C(O)CCCCCNc1nc2ncn(Cc3ccccc3)c2c(=O)[nH]1 | -1.0 | 0.3 | -14.9 | 2.0
Clc1ccc2[nH]c3c(c2c1)CCc1cn[nH]c1-3 | 17.9* | 13.1 | -18.2 | 0.0
O=C(OCc1cn([C@@H]2CN(C(=O)c3cccs3)[C@@H](c3ccccc3)C[C@H]2O)nn1)c1ccccc1 | . | 3.2 | 6.1 | 3.4
O=C(Nc1ccc(-c2csc(Nc3cccc(C(F)(F)F)c3)n2)cc1)c1ccccc1 | 25.3* | 1.4 | 20.1 | 1.6
COc1ccc(NC(=O)CCc2nc(-c3ccccc3F)no2)cc1 | -0.8 | -0.1 | -12.2 | 1.2
Cc1ccc(C(=O)COC(=O)c2nc3nccc(C)n3n2)c(C)c1 | -1.4 | -0.4 | -0.3 | -5.1
CCC(=O)OCCNc1cc(SCCC(=O)OC)c2nonc2c1[N+](=O)[O-] | 2.4 | 0.1 | -12.2 | -28.3
CCOC(=O)c1ccc(-c2ccc(/C=N/NC(=O)CN(c3ccccc3Br)S(C)(=O)=O)o2)cc1 | 11.9* | 1.2 | -11.8 | -4.9
NC(=O)C1(C(N)=O)OC1c1ccc(Cl)c(Cl)c1 (stereo unspecified) | -0.7 | 2.1 | 6.6 | 0.2
O=C(O)c1ccc(NS(=O)(=O)c2ccc(N3CCCC3)c([N+](=O)[O-])c2)cc1 | 10.0* | -0.3 | -5.9 | 1.8
CCn1c(SCC(=O)NC2CC2)nnc1-c1cccc(OC)c1 | 0.8 | -0.1 | -8.5 | 0.0
O=C(N/N=C/c1ccccc1O)C(=O)N1CCCCCC1 | 11.3* | 0.3 | 0.7 | 2.3
COc1ccc2nc(NC(=O)CSc3ccccc3)sc2c1 | 30.8* | 0.4 | 15.4 | -1.8
O=C(CCN1C(=O)/C(=C/c2ccc(F)cc2)SC1=S)Nc1cc([N+](=O)[O-])ccc1O | 17.9* | 11.7 | 4.1 | 3.7
COC(=O)C1CCN(S(=O)(=O)c2cc3c4c(c2)CCN4C(=O)CC3)CC1 | 2.4 | -1.1 | -5.2 | 2.2
COc1cccc(NS(=O)(=O)c2ccc3[nH]cc(C(=O)NCCC(C)C)c(=O)c3c2)c1 | 17.6* | -3.0 | -2.5 | -1.1
O=C1c2cccc3c([N+](=O)[O-])ccc(c23)C(=O)N1c1ccccn1 | 2.4 | -0.3 | 24.3 | -21.4
Cc1nn(C)c(Cl)c1CN1CCN(C2CCCC2)C(CCO)C1 (stereo unspecified) | 1.4 | -4.0 | 4.0 | 5.6
Cc1ccc2[nH]c3nc(N/N=C/c4cccc(O)c4)nnc3c2c1 | 10.3* | 0.3 | -7.1 | -5.5
COc1ccc(F)cc1-c1cc(C(=O)NCc2cccc(Cl)c2)[nH]n1 | . | 0.0 | 7.5 | -2.6
CC(=O)Nc1cccc(C(=O)/C=C/c2ccc(N(C)C)cc2)c1 | 18.3* | -9.2 | 43.5* | -28.5
COc1ccc(OC)c(S(=O)(=O)N(C)CC(=O)N2CCN(c3ccccc3F)CC2)c1 | -1.7 | -2.1 | 2.0 | -5.2
CCC(O)CC(C(=O)NNc1ccccc1)C(=O)NNc1ccccc1 (stereo unspecified) | 0.2 | -0.7 | -11.0 | 1.0
c1ccc(C(Cc2nc(-c3cccnc3)no2)c2ccccc2)cc1 | 1.0 | 1.1 | 17.0 | -6.8
CSC1=N/C(=C\c2ccccc2F)C(=O)S1 | 15.7* | -0.4 | -17.6 | -1.0
CCCCC(=O)NC(NC(=S)N1CCOCC1)C(Cl)(Cl)Cl (stereo unspecified) | 0.7 | -0.1 | 10.9 | 3.0
CCCc1[nH]nc2c1C(c1ccncc1)C(C#N)=C(N)O2 (stereo unspecified) | 13.6* | 2.0 | -5.3 | 2.1
N#C/C(=C\c1ccc(-c2cccc([N+](=O)[O-])c2)o1)C(=O)Nc1nc(-c2cccs2)cs1 | 11.4* | 4.1 | 4.1 | 11.3
